{"source": "ChEMBL document CHEMBL1155717", "about": "“Monoterpene glycosides and triterpene acids from Eriobotrya deflexa” (J Nat Prod, 2001)", "note": "Calls of active or inactive are those of the source. The rule behind the calls is not given here.", "data": [{"tested_on": "not listed separately", "experiment": "Antiinflammatory activity in human PMNC assessed as inhibition of proliferation", "format": "functional", "method_in_brief": "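In vitro antiproliferation assay on human mononuclear cells (T lymphocytes, B lymphocytes and macrophages) isolated from peripheral blood. Compounds were tested at up to 100 µM, and activity was expressed as IC50.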", "units": {"IC50": "µM"}, "values": [{"compound": "C[C@@H]1CC[C@]2(C(=O)O)CC[C@]3(C)C(=CC[C@@H]4[C@@]5(C)[C@H](O)[C@@H](O)C(=O)C(C)(C)[C@@H]5CC[C@]43C)[C@@H]2[C@]1(C)O", "IC50": 26.9}, {"compound": "C[C@@H]1CC[C@]2(C(=O)O)CC[C@]3(C)C(=CC[C@@H]4[C@@]5(C)C[C@@H](O)[C@@H](O)C(C)(C)[C@@H]5CC[C@]43C)[C@@H]2[C@]1(C)O", "note": "[EUSCAPHIC ACID]", "IC50": 28.8}, {"compound": "C[C@@H]1CC[C@]2(C(=O)O)CC[C@]3(C)C(=CC[C@@H]4[C@@]5(C)C[C@@H](O)C(=O)C(C)(C)[C@@H]5CC[C@]43C)[C@@H]2[C@]1(C)O", "IC50": 40}, {"compound": "C[C@@H]1CC[C@]2(C(=O)O)CC[C@]3(C)C(=CC[C@@H]4[C@@]5(C)CC(=O)[C@H](O)C(C)(C)[C@@H]5CC[C@]43C)[C@@H]2[C@]1(C)O", "IC50": 38.1}, {"compound": "C[C@@H]1CC[C@]2(C(=O)O)CC[C@]3(C)C(=CC[C@@H]4[C@@]5(C)[C@H](O)C(=O)[C@H](O)C(C)(C)[C@@H]5CC[C@]43C)[C@@H]2[C@]1(C)O", "IC50": 32.5}]}, {"organism": "Homo sapiens", "experiment": "Antiinflammatory activity in human PMNC assessed as inhibition of proliferation upto 10 uM", "format": "functional", "values": [{"compound": "C=C[C@](C)(CCC=C(C)C)O[C@@H]1O[C@H](CO[C@@H]2O[C@@H](C)[C@H](OC(=O)/C=C\\c3ccc(O)cc3)[C@@H](O[C@@H]3O[C@@H](C)[C@H](O)[C@@H](O)[C@H]3O)[C@H]2O)[C@@H](O)[C@H](O)[C@H]1O", "Activity": "inactive"}, {"compound": "C=C[C@](C)(CCC=C(C)C)O[C@@H]1O[C@H](CO[C@@H]2O[C@@H](C)[C@H](OC(=O)/C=C/c3ccc(O)cc3)[C@@H](O[C@@H]3O[C@@H](C)[C@H](O)[C@@H](O)[C@H]3O)[C@H]2O)[C@@H](O)[C@H](O)[C@H]1O", "Activity": "inactive"}]}]}
